PMC2913166 (Molecular pharmaceutics, 2009)
Where “and” joins values, the source holds several entries; their conditions need not be identical. Equal entries are not always repeated. Entries after “also recorded” stand apart in the source; their conditions may differ. K(Me2NCp) = not defined here; CbOH = not defined here

Tests used:
[1] = Absorption and fluorescence spectroscopy, quantum yield; assay type: physicochemical; conditions: for λabs max / λem max / Quantum yield: 20% DMSO in water; for λabs max / λem max: room temperature; for Quantum yield: relative to ICG in DMSO, QY=0.12
Summary of the method: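 Test compounds dissolved in spectral-grade DMSO, diluted in 20% DMSO/water, and read at room temperature. Fluorescence was excited at 700 nm with 5 nm slits, keeping absorbance below 0.1. Molar absorptivity was averaged from three-point measurements at the absorption maximum. Quantum yield was taken relative to ICG in 100% DMSO. Probe in assay buffer was split: one half diluted with water to 1 mL, the other cleaved by caspase-3, then diluted likewise.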

[2] = Fluorescence lifetime measurement; assay type: physicochemical; conditions: 20% DMSO/water, excitation 773 nm, detection 820 nm, room temperature
Summary of the method: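 TCSPC used a 773 nm pulsed LED source at 1 MHz, with detection at 90°. Counts were binned at 6.88 ps/channel until the peak reached 10,000, on a 50 ns scale. Instrument response came from Rayleigh scatter of 0.03% Ludox-40. Decays in 20% DMSO/water were fitted to two exponentials, discarding components contributing <3%.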

[3] = dissolved in 100% DMSO; reference value used for comparison; cited from earlier work
A549 cells = assay type: cell-based, human; conditions: 5 μM paclitaxel for 2 h; read out by fluorescence of 5
Summary of the method: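 A549 cells were grown in Ham's F12K with 10% FBS and penicillin/streptomycin at 37°C, 5% CO2, seeded at 1×10^5/well in chamber slides overnight. Cells were loaded with 10 μM probe using GeneJuice in Opti-MEM for 24 h at 37°C. Paclitaxel was given for 2 h at 37°C, then three PBS washes. NIR confocal imaging (785 nm laser) read mean cytoplasmic intensity (Ex/Em 785/805–830) in 12 cells; mean ± SD, t-test.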

caspase-3 = conditions: cited from earlier work; for Km: read-out: KM of standard substrate
[4] = target: T1, recombinant human caspase-3 (Homo sapiens, UniProt P42574); assay: Caspase-3 enzyme kinetics of the NIR substrates; assay type: biochemical
T1 sequence (P42574 29-175 limits assumed): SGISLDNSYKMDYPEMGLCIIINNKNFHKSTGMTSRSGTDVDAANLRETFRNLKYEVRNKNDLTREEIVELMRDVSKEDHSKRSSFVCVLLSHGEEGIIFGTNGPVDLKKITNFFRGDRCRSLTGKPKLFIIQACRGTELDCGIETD
T1 sequence (P42574 176-277 limits assumed): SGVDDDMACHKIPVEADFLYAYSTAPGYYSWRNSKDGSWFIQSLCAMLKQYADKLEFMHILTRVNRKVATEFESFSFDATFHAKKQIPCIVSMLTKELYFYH
Summary of the method: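 Active sites were titrated with Ac-DEVD-pNA (2.5–50 μM, 25°C, absorbance […] nm). Substrate (0.5–100 μM; DMSO stock) hydrolysis was followed by NIR fluorescence (ex 785/em 805 nm) over time. Linear slope ÷ complete-hydrolysis fluorescence × [S] gave vo, fitted to Michaelis–Menten. kcat/KM was computed; ± SEM.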

Compound	λabs max [1]	λem max [1] [nm]	Quantum yield [1]	kcat of standard substrate (caspase-3) [s⁻¹]	Km (caspase-3) [µM]	other results
CC1(C)C(/C=C/C=C/C=C/C=C2/N(CCC(=O)O)c3ccc4ccccc4c3C2(C)C)=[N+](CCC(=O)[O-])c2ccc3ccccc3c21 [Compound 2, cypate, reference compound]	783 nm	808	0.031			Lifetime [2]: 0.25 ns
CC1(C)C(/C=C/C=C/C=C/C=C2\N(CCCCS(=O)(=O)O)c3ccc4ccccc4c3C2(C)C)=[N+](CCCCS(=O)(=O)[O-])c2ccc3ccccc3c21 [ICG, indocyanine green]						Fluorescence quantum yield of the standard [3]: 0.12
CC(=O)O[C@H]1C(=O)[C@@]2(C)[C@H]([C@H](OC(=O)c3ccccc3)[C@]3(O)C[C@H](OC(=O)[C@H](O)[C@@H](NC(=O)c4ccccc4)c4ccccc4)C(C)=C1C3(C)C)[C@]1(OC(C)=O)CO[C@@H]1C[C@@H]2O [paclitaxel]						Activation of caspase-3 in A549 cells (A549 cells): sufficient to activate caspase-3
Ac-DEVD-AMC				0.75	9.7	
Ac-DEVD-pNA				2.4	11	
AcGK(Me2NCp)-DEVD-APK(CbOH)-NH2 ({Ac-Gly-K(Me2NCp)}-DEVDAPK(CbOH)-NH2; reading uncertain; also: printed as AcGK(Me2NCp)-DEVD-APK(CbOH)-NH2) [Compound 5]	759 nm and 790 nm	763	<0.001			Ratio F760/F810 of emission after cleavage ([1]; 5 after enzymatic cleavage by caspase-3, diluted with water): 7.16; kcat (turnover number) ([4]; 5 (0.5 to 100 μM) with caspase 3 (290 pM), 10 mM PIPES pH 7.4, 2 mM EDTA, 0.1% CHAPS, 5 mM DTT, triplicate, λex=785 nm, λem=805 nm, ± standard error of the mean, SEM): 1.02 ± 0.06 s⁻¹; Cleavage (hydrolysis) by caspase-3, in words ([4]; assay buffer pH 7.4, recombinant human caspase-3): cleaved more readily than 4; also recorded: readily cleaved; kcat/KM (catalytic efficiency) ([4]; caspase-3, computed from kcat and KM): 68000 M⁻¹ s⁻¹; Km ([4]; read-out: KM (Michaelis-Menten constant), 5 (0.5 to 100 μM) with caspase 3 (290 pM), 10 mM PIPES pH 7.4, 2 mM EDTA, 0.1% CHAPS, 5 mM DTT, triplicate, λex=785 nm, λem=805 nm, ± standard error of the mean, SEM): 15 ± 3 µM
